Screening data deposited in PubChem BioAssay by Johns Hopkins Ion Channel Center.
Shown are actives, neighbours in structure and some others; about 3.5% of the full set was active somewhere.
MrgX1 antag: antagonists of human MrgX1 receptor | B-score at 10 µM | 310,000 compounds, 1.3% hits | AID 588676 | MRGX1-HEK293 calcium flux, Fluo-4, BAM8-22 antagonism; stronger effect = lower value | Q96LB2;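 active means calcium-response B-score plate-corrected more than 3 library SD below zero, starting fluorescence within 5 deviations, no agonist response on first addition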;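 further: peak minus trough fluorescence over baseline after final BAM8-22 challenge near maximal dose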
Target sequence (Q96LB2 whole entry, looked up): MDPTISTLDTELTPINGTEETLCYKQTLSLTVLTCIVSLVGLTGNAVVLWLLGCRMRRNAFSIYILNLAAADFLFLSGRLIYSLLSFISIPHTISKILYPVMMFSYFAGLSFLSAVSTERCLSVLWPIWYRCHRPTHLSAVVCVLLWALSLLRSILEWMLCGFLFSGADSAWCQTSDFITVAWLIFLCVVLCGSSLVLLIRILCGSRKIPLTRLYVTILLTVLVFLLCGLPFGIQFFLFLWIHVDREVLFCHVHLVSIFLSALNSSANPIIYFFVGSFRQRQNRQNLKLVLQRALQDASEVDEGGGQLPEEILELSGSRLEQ
RGS4 inh: human RGS4 inhibition | P49798 | HEK293 M3R/RGS4 inducible, Fluo-4 calcium flux; stronger effect = higher value; triggered by carbachol at its EC20 | B-score at 10 µM | 310,000 compounds, 0.45% hits | AID 463165;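 active means B-score, a plate-corrected calcium signal, over three deviations above library mean, with baseline fluorescence within five deviations of library mean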;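 further: RGS4 expression induced by doxycycline in cells with stable M3 receptor; B-score is computed from the integrated fluorescence ratio over baseline after carbachol; higher B-score means a larger calcium signal and so more RGS4 inhibition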
Target sequence (P49798 whole entry, looked up): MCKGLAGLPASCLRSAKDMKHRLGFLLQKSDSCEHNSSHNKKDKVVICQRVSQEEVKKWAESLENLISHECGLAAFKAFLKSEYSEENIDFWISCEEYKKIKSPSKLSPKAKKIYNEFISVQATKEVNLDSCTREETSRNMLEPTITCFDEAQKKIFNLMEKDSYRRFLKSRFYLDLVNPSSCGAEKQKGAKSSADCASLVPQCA
MrgX1 agonist: human MrgX1 receptor agonism, primary screen. Q96LB2. MrgX1-HEK293 cells, Fluo-4 calcium fluorescence, agonist mode; stronger effect = higher value. B-score at 10 µM. 310,000 compounds, 0.44% hits;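 active means calcium response B-score plate-corrected fluorescence ratio at least 3 library SD, with starting fluorescence B-score inside 5 SD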
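Material – MrgX1-expressing HEK293 cells · Input – 15,000 cells seeded per well · Dosing – compound as first of three additions · Times – overnight seeding, then 1 h dark dye loading · Measured by – kinetic Fluo-4 NW fluorescence of intracellular calcium · Read-out – B-scored fluorescence response ratio · Benchmarks – positive and negative control wells on each plate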
MrgX1 PAM: human MrgX1 positive allosteric modulation, primary screen; MrgX1-HEK293, Fluo-4 calcium flux, FDSS; stronger effect = higher value; B-score at 10 µM; 310,000 compounds, 0.63% hits;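 active means plate-corrected calcium response at least 3 library SD above typical, normal starting fluorescence, not activating the receptor alone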;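 further: compound read alongside a low EC10 to EC30 dose of BAM8-22 agonist; peak minus trough fluorescence over baseline measured at the second addition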
RGS4 pot: potentiators or activators of RGS4; B-score at 10 µM; 310,000 compounds, 0.92% hits; HEK293 M3R/inducible RGS4, carbachol calcium flux Fluo4; stronger effect = lower value;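 active means B-score of the integrated calcium signal more than 4 SD below the library mean, with starting fluorescence not abnormally high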;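 further: negative B-score means reduced calcium response which marks RGS4 activation or potentiation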
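System – HEK293 FlpIn-TREx cells, stable M3R, doxycycline-inducible RGS4 · Reagent – ECmax carbachol challenge · Times – compound preincubation 20 min at room temperature before agonist · Technique – Fluo4 fluorescence kinetic imaging of calcium · Measure – B score of integrated Fluo4 ratio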
The depositor's hits bear a star; i = inactive; · = not tested or not shown.

SMILES | MrgX1 antag | RGS4 inh | MrgX1 agonist | MrgX1 PAM | RGS4 pot
COc1ccc(-c2ccc(C3C(C#N)=C(N)Oc4n[nH]c(C)c43)o2)cc1 (configuration not stated) | i | i | 55* | i | i
COc1ccc(S(=O)(=O)N2CCCCCC2)cc1C(=O)N(C)Cc1ccc(Cl)cc1Cl | i | i | i | 14* | i
NC(=O)c1ccc(Oc2ccc(C(N)=O)cc2)cc1 | i | i | i | i | i
Cc1cccc(C(=O)NN2C(=O)C3C(c4ccccc4)C=CC(c4ccccc4)C3C2=O)c1 (configuration not stated) | i | i | i | i | -7.1*
NNC(=O)c1cc(C23CC4CC(CC(C4)C2)C3)[nH]n1 | i | i | i | i | i
COc1ccc(C(CNC(=O)CCNC(=O)c2ccc(Br)cc2)N2CCOCC2)cc1 (configuration not stated) | i | i | i | i | i
CC(C)NC(C(=O)Nc1cc(Cl)cc(Cl)c1)c1ccccc1 (configuration not stated) | i | i | i | i | i
CN1CCN(c2ncnc3scc(-c4ccccc4Cl)c23)CC1 | i | i | i | i | i
Cc1c(C(=O)N2CCN(c3ccccc3)CC2)oc2c(F)cccc12 | i | i | i | i | i
COc1ccc(N(CC(=O)Nc2cc(C)ccc2C)S(=O)(=O)c2c(C)[nH]c(=O)[nH]c2=O)cc1 | i | i | i | i | i
CN1CCN(C2=Nc3cc(Cl)ccc3Nc3ccccc32)CC1 | i | i | i | i | -7.5*
COc1ccc(Cl)cc1C(=O)NNC(=S)NC(=O)c1cc(-c2ccc(Cl)cc2)nc2ccccc12 | -7.3* | i | i | i | -8.4*
O=C(NCCc1ccccc1)c1cnn2c(C(F)F)cc(C3CC3)nc12 | i | i | i | i | i
Cc1ccc(C(O)(CCN2CCCCC2)c2ccccc2)cc1 (configuration not stated) | i | i | i | i | -7.6*
CN1C(=O)S/C(=C/c2cccnc2)C1=O | i | i | i | i | i
CCN(CC)c1ccc(/C=N/N2C(C)CCCC2C)c(O)c1 (configuration not stated) | i | i | i | 7.7* | i
Cc1ccccc1C(=O)NNC(=O)C1CCN(c2ncccn2)CC1 | i | i | i | i | i
COc1ccc(C2NC(=S)NC(C)=C2C(=O)c2ccccc2)cc1OC (configuration not stated) | i | i | i | i | i
BrC(/C=C\c1ccccc1)=N/Nc1nc(N2CCOCC2)nc(N2CCOCC2)n1 | -8* | i | i | i | i
C=CCOc1c(Br)cc(/C=N/NC(N)=O)cc1OC | i | i | i | i | i
Cc1c(CCOC(=O)c2cc([N+](=O)[O-])cc([N+](=O)[O-])c2)sc[n+]1CC(=O)c1ccccc1 | i | i | i | i | i
Cc1ccc(N2C(=O)N(CC(=O)Nc3ccc(C)c(C)c3[N+](=O)[O-])C(=O)C2C)cc1 (configuration not stated) | i | i | i | i | i
CCOC(=O)c1sc(NC(=O)CSc2nc3c(cc2C#N)CCCCCC3)c(C#N)c1C | i | i | i | i | i
CN1CCN(c2nc(-c3ccc(Cl)cc3)cc(=O)[nH]2)CC1 | i | i | i | i | i
CSc1ccc(C2C(C#N)=C(N)Oc3c2ccc(=O)c2c(C)oc(C)c32)cc1 (configuration not stated) | i | i | i | 9.8* | i
SMILES | MrgX1 antag | RGS4 inh | MrgX1 agonist | MrgX1 PAM | RGS4 pot
COc1ccc(C2CC23N=C(c2ccccc2)OC3=O)cc1 (configuration not stated) | i | i | i | i | i
COc1cccc2c1C(=O)C=C(C)C2=O | -7.7* | i | i | i | -7.1*
COc1ccc(OC)c(NC(=O)CN(Cc2ccc(F)cc2)C2CCCCC2)c1 | i | i | i | i | i
O=C(COC(=O)c1ccc(Cl)nc1)NNC(=O)c1ccc(Cl)cc1 | i | i | i | i | i
CCC(=O)Nc1ccc(S(=O)(=O)N2CCc3ccccc32)cc1 | i | i | i | i | i
CC(C)(C)Cc1nnc(NC(=O)c2ccco2)s1 | i | i | i | i | i
Cc1ccc2nc(NC(=O)C3CC3C)sc2c1 (configuration not stated) | i | i | i | i | i
O=C(NCC1OCCc2ccccc21)c1cc(COc2c(F)cccc2F)on1 (configuration not stated) | i | i | i | i | i
COc1ccc2cc(C(=O)N3CCN(c4ccc(F)cc4)CC3)[nH]c2c1 | i | i | i | i | i
NC(=O)CC(NC(=O)Cc1ccc(Br)cc1)c1ccc(N2CCC(N3CCCCC3)CC2)c([N+](=O)[O-])c1 (configuration not stated) | i | i | i | i | i
Cc1cccc(N2CCN(C(=O)c3ccc4c(c3)NC(=O)C(CSCc3cccc(F)c3)N4)CC2)c1C (configuration not stated) | i | i | 34* | i | i
O=C1CCCc2nc(N3CCN(C(c4ccccc4)c4ccccc4)CC3)ncc21 | i | i | i | i | -7*
Cc1ccc(-c2csc(NC(=O)COC(=O)c3cccc(S(=O)(=O)N4CCOCC4)c3)n2)cc1 | -4.8* | i | i | i | i
CCOC(=O)c1sc(N)c(C#N)c1COC(=O)CNC(=O)c1cc(OC)c(OC)c(OC)c1 | -6.6* | i | i | i | i
Cc1ccc(C2C(C#N)=C(N)Oc3c2sc2ccccc32)o1 (configuration not stated) | i | i | i | 9.2* | i
Cc1csc(NC(=O)CSc2nnc(-c3ccncc3)o2)n1 | i | i | i | i | i
C=C[C@H]1[C@H](OC2OC(CO)C(O)C(O)C2O)OC=C(C(=O)OC)[C@H]1C[C@H]1CC(=O)C[C@H](CC(=O)CCc2ccc(O)cc2)O1 (some centres not stated) | i | i | i | i | i
Clc1ccc(OCc2nnc3n2CCCCC3)c(Cl)c1 | i | i | i | i | i
O=C(/C=C/c1ccccc1)c1cc(Br)ccc(=O)c1O | i | i | i | 11* | i
O=C(Nc1ccccc1-c1nnc(SCc2ccccc2)o1)c1ccccc1 | i | i | i | i | -7.4*
CCCCN1CC[C@H]2C=CC[C@@H](C(=O)NCc3ccc(OC)cc3)[C@H]2C1=O | i | i | i | i | i
CC1CC=C2C(C#N)=C(N)C(C#N)(C#N)C(c3cccs3)C2C1 (configuration not stated) | -5.6* | i | i | i | i
Cc1ccc(NS(=O)(=O)c2cccc(C(=O)NNC(=O)c3cccn3C)c2)c(C)c1 | -6.7* | i | i | i | i
